Measurements: ChEMBL document CHEMBL1212911, “Identification of potent and selective amidobipyridyl inhibitors of protein kinase D” (J Med Chem, 2010)
Activity calls are given as the source filed them. The rule behind the calls is not given here.

Assays:
[1] = molecular target: T1, Serine/threonine-protein kinase D1 (Homo sapiens, UniProt Q15139); assay: Inhibition of PKD1 assessed as inhibition of HDAC5 neuclear export
T1 sequence (Q15139 whole entry): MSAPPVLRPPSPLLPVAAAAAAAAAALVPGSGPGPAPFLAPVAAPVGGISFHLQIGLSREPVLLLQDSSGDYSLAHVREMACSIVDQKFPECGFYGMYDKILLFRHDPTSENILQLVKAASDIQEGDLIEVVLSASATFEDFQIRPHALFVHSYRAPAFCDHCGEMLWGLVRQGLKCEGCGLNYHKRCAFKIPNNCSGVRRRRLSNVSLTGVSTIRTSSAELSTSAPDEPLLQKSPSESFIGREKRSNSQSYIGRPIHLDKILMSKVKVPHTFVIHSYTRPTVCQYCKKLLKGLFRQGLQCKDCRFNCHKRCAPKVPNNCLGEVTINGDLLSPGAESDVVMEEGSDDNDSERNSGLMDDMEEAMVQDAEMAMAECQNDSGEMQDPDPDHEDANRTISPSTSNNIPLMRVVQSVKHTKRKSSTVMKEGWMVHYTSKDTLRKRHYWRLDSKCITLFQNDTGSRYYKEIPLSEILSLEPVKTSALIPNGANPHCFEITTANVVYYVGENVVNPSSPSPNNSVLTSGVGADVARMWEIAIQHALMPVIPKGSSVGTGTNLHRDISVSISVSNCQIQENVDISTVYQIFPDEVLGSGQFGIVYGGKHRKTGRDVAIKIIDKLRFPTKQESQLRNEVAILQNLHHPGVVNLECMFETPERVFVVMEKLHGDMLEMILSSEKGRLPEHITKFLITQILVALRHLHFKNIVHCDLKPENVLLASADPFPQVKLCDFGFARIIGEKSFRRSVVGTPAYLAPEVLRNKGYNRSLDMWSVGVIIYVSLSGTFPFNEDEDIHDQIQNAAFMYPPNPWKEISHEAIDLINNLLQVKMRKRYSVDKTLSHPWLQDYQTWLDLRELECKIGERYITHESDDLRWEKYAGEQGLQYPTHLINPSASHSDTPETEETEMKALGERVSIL
In short: (§1)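 Neonatal rat ventricular myocytes infected with adenovirus encoding GFP-HDAC5 and plated on gelatin-coated wells. Cells exposed to compound and stimulated with PGF2α for 2 h, then fixed. Cytoplasmic versus nuclear GFP intensity quantified by high-content imaging.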

[2] = Volume of distribution at steady state in Sprague-Dawley rat at 2 mg/kg, iv and 5 mg/kg, po; assay type: ADME, organism-based; settings: in vivo, read-out: Vdss
In short: (§2)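 Rats dosed iv 2 mg/kg (n = 2) or po 5 mg/kg (n = 3) in 10% NMP, 10% Cremophor, 80% pH 4.63 buffer. PK parameters derived from iv dosing, reported as mean ± SD.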

[3] = Half life in rats after 2 mg/kg intravenous dose; assay type: ADME, organism-based; parameters: dose 2 mg/kg, route intravenous; settings: Sprague-Dawley, rat, in vivo; in short: as §2
[4] = molecular target: Calcium/calmodulin-dependent protein kinase type 1D (Homo sapiens) (UniProt Q8IU85); assay: Inhibition of CaMK1delta; settings: concentration not given here
In short: (§3)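 Selectivity screen run externally (Invitrogen SelectScreen). Percent inhibition measured at 1 μM compound, mean of 2 measurements.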

[5] = molecular target: T2, Calcium/calmodulin-dependent protein kinase type IV (Homo sapiens) (UniProt Q16566); assay: Inhibition of human CaMK4; settings: concentration not given here; in short: as §3
T2 sequence (whole entry): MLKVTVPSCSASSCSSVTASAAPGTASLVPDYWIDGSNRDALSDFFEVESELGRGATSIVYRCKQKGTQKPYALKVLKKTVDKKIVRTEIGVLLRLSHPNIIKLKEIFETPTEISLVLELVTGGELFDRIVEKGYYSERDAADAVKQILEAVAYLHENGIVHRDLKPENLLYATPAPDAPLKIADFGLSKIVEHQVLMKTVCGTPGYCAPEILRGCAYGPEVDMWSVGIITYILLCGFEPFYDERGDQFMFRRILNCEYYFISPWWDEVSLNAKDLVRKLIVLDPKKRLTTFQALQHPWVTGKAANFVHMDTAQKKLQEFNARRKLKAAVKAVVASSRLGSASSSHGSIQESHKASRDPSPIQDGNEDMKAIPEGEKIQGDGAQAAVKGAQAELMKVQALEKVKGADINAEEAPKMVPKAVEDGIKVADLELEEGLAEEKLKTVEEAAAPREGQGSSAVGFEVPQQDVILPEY

[6] = molecular target: Serine/threonine-protein kinase MARK2 (Homo sapiens) (UniProt Q7KZI7); assay: Inhibition of human MARK2; settings: concentration not given here; in short: as §3
Sequence of Serine/threonine-protein kinase MARK2 (Homo sapiens) (Q7KZI7 whole entry): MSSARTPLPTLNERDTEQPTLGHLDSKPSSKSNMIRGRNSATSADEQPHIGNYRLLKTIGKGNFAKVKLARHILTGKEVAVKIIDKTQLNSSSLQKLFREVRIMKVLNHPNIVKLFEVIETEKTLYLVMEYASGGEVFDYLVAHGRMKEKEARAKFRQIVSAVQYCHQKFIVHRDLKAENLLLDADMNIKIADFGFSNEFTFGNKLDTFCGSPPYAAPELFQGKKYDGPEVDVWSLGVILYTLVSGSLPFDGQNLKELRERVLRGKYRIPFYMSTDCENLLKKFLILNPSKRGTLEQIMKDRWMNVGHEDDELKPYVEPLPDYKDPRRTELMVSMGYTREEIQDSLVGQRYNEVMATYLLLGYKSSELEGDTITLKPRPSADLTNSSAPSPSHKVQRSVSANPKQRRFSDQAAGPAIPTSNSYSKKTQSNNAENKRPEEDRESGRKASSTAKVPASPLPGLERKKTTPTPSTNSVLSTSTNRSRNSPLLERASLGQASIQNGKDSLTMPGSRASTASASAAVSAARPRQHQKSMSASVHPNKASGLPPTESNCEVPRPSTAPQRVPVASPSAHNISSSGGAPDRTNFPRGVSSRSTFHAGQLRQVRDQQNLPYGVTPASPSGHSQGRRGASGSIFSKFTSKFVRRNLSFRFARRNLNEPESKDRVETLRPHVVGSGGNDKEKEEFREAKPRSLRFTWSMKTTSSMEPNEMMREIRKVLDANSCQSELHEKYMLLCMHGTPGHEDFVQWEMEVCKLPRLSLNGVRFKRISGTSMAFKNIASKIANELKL

[7] = molecular target: G protein-coupled receptor kinase 5 (Homo sapiens) (UniProt P34947); assay: Inhibition of human GRK5; settings: concentration not given here; in short: as §3
[8] = molecular target: T3, Protein kinase C epsilon type (Homo sapiens) (UniProt Q02156); assay: Inhibition of PKCepsilon; settings: concentration not given here
T3 sequence (whole entry): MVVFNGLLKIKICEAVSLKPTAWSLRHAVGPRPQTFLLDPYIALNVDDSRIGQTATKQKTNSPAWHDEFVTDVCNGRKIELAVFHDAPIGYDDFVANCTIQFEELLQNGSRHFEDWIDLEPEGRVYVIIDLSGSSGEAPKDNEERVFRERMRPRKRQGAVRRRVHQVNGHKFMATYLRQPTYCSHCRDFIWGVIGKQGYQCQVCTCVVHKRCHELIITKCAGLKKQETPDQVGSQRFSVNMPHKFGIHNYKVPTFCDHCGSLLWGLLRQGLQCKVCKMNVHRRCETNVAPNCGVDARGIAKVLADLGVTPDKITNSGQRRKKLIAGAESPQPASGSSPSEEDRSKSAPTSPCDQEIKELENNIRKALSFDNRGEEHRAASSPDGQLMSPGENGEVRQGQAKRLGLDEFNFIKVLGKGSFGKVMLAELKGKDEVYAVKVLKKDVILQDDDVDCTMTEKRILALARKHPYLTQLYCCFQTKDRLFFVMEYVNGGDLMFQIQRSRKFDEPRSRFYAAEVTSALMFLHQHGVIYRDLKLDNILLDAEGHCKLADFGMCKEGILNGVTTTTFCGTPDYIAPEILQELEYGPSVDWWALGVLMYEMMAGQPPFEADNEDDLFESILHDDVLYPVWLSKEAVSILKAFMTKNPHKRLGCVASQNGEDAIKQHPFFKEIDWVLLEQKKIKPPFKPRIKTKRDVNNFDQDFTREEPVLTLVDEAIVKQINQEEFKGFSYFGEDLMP

Rattus norvegicus [9] = assay: Antihypertensive activity in thoracic aortic banded Sprague-Dawley rat assessed as inhibition of cardia hypertrophy at 5 mg/kg, sc; assay type: functional, organism-based; parameters: dose 5 mg/kg; settings: Aorta
In short: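 Rats fitted with an aortic occlusion cuff or given sham surgery. Dosed 5 mg/kg/day sc in acidified captisol, or vehicle, for 2 weeks. End-point cardiac performance assessed by ultrasound and hemodynamics by direct catheterization.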

Pkd1 (Rattus norvegicus) = Pkd1 (Rattus norvegicus) (UniProt Q9ERV0); assay: Inhibition of PKD1 in rat ventricular myosyte assessed as inhibition of HDAC5 neuclear export; in short: as §1
Sequence of Pkd1 (Rattus norvegicus) (Q9ERV0 as listed by the source): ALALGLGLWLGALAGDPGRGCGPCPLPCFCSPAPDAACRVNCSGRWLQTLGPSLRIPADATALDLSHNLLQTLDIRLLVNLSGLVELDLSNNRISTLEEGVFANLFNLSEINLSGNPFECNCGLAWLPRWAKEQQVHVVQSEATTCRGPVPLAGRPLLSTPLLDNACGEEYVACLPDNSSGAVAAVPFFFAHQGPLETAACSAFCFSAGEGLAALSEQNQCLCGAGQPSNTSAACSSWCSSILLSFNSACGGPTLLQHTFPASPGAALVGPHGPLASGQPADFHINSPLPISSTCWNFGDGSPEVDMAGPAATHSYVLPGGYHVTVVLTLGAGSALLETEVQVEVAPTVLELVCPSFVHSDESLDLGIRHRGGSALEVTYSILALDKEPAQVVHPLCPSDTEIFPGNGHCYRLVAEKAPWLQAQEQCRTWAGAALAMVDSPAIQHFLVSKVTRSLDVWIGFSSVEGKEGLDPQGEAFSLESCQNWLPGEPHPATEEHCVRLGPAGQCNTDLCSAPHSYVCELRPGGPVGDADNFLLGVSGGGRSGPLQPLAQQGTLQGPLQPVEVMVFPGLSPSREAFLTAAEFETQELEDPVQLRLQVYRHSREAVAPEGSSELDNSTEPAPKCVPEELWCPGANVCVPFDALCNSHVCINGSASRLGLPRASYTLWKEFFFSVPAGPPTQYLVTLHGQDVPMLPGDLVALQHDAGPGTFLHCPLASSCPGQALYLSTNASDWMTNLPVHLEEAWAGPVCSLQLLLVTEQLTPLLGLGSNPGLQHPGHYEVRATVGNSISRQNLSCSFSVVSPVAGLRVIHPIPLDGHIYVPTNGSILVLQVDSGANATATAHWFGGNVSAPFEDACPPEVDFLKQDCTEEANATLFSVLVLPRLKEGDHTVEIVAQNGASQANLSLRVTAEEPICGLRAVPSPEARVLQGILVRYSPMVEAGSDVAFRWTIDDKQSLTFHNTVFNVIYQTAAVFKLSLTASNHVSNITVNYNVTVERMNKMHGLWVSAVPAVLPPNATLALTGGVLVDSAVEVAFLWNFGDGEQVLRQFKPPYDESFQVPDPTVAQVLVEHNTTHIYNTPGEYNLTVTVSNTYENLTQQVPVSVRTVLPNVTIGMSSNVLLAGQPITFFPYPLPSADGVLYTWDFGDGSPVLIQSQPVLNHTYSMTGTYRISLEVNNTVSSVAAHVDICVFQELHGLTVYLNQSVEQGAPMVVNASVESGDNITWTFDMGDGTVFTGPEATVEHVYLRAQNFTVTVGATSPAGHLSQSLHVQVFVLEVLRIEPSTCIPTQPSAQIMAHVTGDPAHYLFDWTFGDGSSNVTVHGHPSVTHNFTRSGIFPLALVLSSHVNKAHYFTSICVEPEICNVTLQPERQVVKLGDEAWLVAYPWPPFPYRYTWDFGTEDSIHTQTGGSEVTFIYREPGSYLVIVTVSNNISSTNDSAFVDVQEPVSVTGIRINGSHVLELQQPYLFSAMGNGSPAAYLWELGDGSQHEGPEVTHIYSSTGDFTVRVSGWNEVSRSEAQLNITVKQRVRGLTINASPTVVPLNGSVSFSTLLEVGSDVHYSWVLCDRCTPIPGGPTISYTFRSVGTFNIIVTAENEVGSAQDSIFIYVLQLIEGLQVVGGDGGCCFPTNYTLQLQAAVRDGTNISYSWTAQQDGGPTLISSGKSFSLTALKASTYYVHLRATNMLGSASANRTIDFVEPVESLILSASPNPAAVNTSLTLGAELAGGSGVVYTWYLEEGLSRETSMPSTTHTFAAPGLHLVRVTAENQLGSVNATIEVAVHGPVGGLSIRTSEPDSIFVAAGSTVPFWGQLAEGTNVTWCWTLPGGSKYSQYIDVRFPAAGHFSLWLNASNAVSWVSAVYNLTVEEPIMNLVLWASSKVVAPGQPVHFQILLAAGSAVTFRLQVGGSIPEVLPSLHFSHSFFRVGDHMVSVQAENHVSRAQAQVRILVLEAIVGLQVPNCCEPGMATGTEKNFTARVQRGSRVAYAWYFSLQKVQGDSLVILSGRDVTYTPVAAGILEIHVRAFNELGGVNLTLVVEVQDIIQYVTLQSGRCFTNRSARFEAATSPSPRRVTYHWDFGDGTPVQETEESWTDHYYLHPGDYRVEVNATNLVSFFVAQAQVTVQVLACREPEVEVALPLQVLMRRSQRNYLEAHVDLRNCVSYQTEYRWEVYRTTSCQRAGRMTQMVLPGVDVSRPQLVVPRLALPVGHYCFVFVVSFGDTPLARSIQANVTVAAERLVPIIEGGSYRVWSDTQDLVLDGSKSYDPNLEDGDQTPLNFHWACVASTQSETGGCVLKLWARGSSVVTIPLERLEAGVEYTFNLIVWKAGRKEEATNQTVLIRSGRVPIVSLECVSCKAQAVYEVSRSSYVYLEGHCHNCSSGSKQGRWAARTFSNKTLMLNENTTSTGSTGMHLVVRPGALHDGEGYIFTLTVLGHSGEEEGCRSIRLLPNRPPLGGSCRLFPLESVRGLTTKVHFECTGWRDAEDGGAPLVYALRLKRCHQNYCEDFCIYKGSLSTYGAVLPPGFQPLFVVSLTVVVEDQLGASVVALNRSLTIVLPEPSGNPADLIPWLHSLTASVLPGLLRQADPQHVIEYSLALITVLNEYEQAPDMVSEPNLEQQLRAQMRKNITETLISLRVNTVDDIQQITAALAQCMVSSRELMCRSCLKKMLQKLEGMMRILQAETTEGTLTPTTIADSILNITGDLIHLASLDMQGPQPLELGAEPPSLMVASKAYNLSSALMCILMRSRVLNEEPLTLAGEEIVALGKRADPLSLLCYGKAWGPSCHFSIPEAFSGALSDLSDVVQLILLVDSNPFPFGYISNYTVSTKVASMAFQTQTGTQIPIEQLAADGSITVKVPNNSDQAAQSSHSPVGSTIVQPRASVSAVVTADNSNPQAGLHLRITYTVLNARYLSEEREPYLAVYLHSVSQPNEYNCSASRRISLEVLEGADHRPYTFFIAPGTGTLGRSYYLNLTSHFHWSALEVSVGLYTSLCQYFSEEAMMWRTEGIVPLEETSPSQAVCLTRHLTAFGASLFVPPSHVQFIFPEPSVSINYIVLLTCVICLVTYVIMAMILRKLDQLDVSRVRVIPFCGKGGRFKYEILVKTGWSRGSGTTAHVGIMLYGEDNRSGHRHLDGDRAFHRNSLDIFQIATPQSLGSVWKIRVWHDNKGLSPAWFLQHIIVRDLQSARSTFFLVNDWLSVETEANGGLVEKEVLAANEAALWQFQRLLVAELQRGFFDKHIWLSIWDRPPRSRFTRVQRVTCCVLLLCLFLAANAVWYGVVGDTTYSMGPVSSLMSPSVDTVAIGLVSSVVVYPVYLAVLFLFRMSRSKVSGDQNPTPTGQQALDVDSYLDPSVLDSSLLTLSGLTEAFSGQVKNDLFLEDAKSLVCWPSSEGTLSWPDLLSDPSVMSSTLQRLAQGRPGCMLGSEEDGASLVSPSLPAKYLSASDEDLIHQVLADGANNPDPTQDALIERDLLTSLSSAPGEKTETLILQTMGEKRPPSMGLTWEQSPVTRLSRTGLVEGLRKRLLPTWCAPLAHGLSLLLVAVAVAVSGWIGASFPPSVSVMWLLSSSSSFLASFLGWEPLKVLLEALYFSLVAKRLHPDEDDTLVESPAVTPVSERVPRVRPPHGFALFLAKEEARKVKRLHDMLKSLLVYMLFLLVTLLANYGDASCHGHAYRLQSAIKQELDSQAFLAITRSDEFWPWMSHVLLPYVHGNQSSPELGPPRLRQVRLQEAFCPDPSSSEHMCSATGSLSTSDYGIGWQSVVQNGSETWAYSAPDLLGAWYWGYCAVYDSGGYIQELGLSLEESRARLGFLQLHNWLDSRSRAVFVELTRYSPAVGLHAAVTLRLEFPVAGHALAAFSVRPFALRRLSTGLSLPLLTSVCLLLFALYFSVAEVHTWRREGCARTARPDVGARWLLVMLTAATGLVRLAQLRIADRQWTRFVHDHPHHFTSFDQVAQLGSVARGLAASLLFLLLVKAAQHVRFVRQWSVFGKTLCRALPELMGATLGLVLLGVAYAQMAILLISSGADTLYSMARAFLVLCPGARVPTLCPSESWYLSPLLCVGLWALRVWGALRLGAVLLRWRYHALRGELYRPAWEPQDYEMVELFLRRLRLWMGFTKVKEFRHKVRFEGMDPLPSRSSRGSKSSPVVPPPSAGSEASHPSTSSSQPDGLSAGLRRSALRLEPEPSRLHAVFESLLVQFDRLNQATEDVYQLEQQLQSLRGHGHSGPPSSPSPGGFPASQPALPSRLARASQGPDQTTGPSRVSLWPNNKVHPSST

Plasma = assay: Drug level in Dahl salt-sensitive rat plasma at 5 mg/kg, sc qd; settings: in vivo
Rattus norvegicus [10] = assay: Ex vivo inhibition of PKD in PBMC isolated from Dahl salt-sensitive sc dosed rat assessed as inhibition of PMA-induced HDAC phosphorylation

- EC50 [1]: 77 nM
- Vd [2]: 22 L/kg
- half-life [3]: 228 min
- inhibition [4]: 6%
- inhibition [5]: 1%
- inhibition [6]: 27%
- inhibition [7]: 2%
- inhibition [8]: -3%
- inhibition (Pkd1 (Rattus norvegicus)): Active
- concentration (Plasma): 230 nM
SMILES: NC(=O)c1cc(-c2ccnc(NC3CCCCC3)c2)nc(N2CCNCC2)c1
- inhibition (Rattus norvegicus [9]): inactive
- Activity (Rattus norvegicus [10]): Active
